# TRPC6 inhibitor: blocks the mouse TRPC6 cation channel. Q61143. HEK293-TRPC6, membrane potential dye, ACh-evoked depolarization; hits give low values. B-score at 10 µM. hit rate 1.1% among 310,000. AID 2553;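 active = B-score under library mean minus 3 SD, initial fluorescence not abnormally high, positive integrated signal ratio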;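 also: B-score derived from integrated fluorescence ratio over the kinetic read; more negative B-score means stronger inhibition of depolarization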
# TRPC4 agonist: opens the mouse TRPC4 cation channel; Q9QUQ5; HEK293 TRPC4beta/mu-opioid, Fluo4 calcium fluorescence; hits give high values; B-score at 10 µM; hit rate 0.49% among 310,000; AID 2237;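 active = B-score above 5 SD of library B-scores, and initial fluorescence ratio not above library mean plus 5 SD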;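 also: positive B-score marks a calcium rise read as TRPC4 activation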
# Target sequence (Q9QUQ5 whole entry, looked up): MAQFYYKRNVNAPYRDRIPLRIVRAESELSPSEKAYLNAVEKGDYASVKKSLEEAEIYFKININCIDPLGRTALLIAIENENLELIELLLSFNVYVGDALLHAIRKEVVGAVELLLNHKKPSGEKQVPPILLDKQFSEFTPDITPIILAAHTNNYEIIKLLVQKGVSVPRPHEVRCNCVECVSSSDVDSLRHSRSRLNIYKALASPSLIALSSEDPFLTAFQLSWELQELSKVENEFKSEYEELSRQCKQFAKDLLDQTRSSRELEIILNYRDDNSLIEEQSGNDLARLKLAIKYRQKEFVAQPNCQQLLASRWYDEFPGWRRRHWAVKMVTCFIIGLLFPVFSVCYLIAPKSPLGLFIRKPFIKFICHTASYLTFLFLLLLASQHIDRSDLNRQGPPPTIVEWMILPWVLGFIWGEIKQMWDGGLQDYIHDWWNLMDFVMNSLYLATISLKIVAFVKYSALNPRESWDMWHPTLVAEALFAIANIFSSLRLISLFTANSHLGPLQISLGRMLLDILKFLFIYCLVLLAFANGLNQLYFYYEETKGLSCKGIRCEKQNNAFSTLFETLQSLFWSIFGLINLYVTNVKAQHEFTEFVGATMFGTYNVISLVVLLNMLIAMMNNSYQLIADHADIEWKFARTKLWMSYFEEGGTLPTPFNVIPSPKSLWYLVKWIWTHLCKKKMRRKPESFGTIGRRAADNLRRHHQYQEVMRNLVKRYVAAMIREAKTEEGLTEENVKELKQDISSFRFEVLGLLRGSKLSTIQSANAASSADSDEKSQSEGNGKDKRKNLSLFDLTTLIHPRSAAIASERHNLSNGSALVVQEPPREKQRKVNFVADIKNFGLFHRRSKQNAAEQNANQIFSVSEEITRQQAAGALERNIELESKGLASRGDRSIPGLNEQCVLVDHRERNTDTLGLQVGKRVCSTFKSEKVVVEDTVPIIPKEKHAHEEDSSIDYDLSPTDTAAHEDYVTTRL
#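 Test system: HEK293 cells stably co-expressing mouse TRPC4beta and mu-opioid receptor | Schedule: Fluo4 dye loading 45 min at room temperature, 110 s recording | Measured by: Kinetic Fluo4 calcium fluorescence, 5 s baseline at 1 Hz | Evaluation: B score of integrated ratio | Controls: Buffer (low) and maximal DAMGO (high)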
# TRPC4 PAM: allosteric potentiators of mouse TRPC4 channel | AID 2227 | hit rate 0.42% among 310,000 | B-score at 10 µM | Q9QUQ5 | HEK293 TRPC4beta/mu-opioid, DAMGO EC20, Fluo-4 Ca2+ flux; hits give high values;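 active = B-score of calcium response area above 5 SD of library B-scores, with initial fluorescence ratio within 5 SD of library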;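 also: B-score of integrated fluorescence ratio over time as area under calcium response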
# TRPC6 act: activators of mouse TRPC6 channel. Q61143. HEK293-TRPC6 membrane potential dye fluorescence; hits give high values. B-score at 10 µM. hit rate 0.13% among 310,000. AID 2550;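 active = B-score of the integrated fluorescence ratio above library mean plus 3 SD, and starting fluorescence ratio within library mean plus 5 SD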;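 also: higher score means more depolarization so channel activation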
# TRPC4 block: TRPC4 (mouse) channel inhibition; Q9QUQ5; HEK293 TRPC4beta/mu-opioid, DAMGO-evoked Fluo4 calcium flux; hits give low values; B-score at 10 µM; hit rate 0.39% among 300,000;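 active = B-score over 3 SD under the library average, no early fluorescence shift, positive overall ratio signal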
#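 Assay system: HEK293 cells with stable TRPC4beta plus mu-opioid receptor expression; Probe or stimulus: DAMGO in two steps, submaximal then maximal; Dosing: single-point compound dosing; Measured by: Fluo4 calcium-dye fluorescence, kinetic read; Read-out basis: B score from integrated Fluo4 fluorescence ratio.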
# TRPC4 spec 2: mouse TRPC4 off-target activity of TRPC6 inhibitors, second screen; inhibition, % at 10 µM; hit rate 42% among 920; HEK293 TRPC4/MOR, membrane potential dye fluorescence; channel activated by saturating DAMGO dose; AID 2776; shares compounds with TRPC6 inhibitor;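 active = compounds whose fluorescence signal differed from control wells by over 3 SD, either direction, in both duplicate plates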
# TRPC4 spec: selectivity of TRPC6 inhibitors: effect on mouse TRPC4; shares compounds with TRPC6 inhibitor; AID 2777; HEK293 TRPC4/mu-opioid, membrane potential fluorescence; hit rate 61% among 920; activity change, negative = inhibition, % at 10 µM;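 active = rise or fall in signal beyond 3 SD of buffer-only wells in both replicate plates, either sign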;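 also: integrated kinetic ratio of fluorescence range over baseline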
# HEK293 MPD ctr 2-1: parental HEK293 nonspecific activity of TRPC6 inhibitors, second screen; shares compounds with TRPC6 inhibitor; parental HEK293 membrane potential dye fluorescence; maximal acetylcholine challenge after compound addition; signal change vs control, % at 10 µM; hit rate 31% among 920;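 active = membrane potential signal moving either way by over 3 SD of the maximum-effect control, in both duplicate plates, meaning non-specific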
# HEK293 MPD ctr-1: checks TRPC6 inhibitor effects in parental HEK293 cells; shares compounds with TRPC6 inhibitor; hit rate 60% among 920; membrane potential signal change, % at 10 µM; parental HEK293 membrane potential dye fluorescence;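 active = membrane potential signal shifting up or down by more than 3 SD of buffer-only wells, on both duplicate plates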
# HEK293 MPD ctr-2: checks TRPC6 modulator effects in parental HEK293 cells; shares compounds with TRPC6 inhibitor; membrane potential dye fluorescence; membrane potential signal change, % at 10 µM; hit rate 51% among 2,400; AID 488924;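 active = membrane potential signal moves up or down beyond 5 SD from buffer-only wells, on both duplicate plates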
# HEK293 MPD ctr 2-2: second counter-screen for TRPC6 modulators: effect in parental HEK293 cells; hit rate 14% among 2,400; inhibition, % at 10 µM; AID 488926; shares compounds with TRPC6 inhibitor; membrane potential dye fluorescence; after compound, maximal acetylcholine stimulation;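 active = membrane potential signal drops by more than 5 SD from the mean control signal, in both duplicate plates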;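 also: plate controls were acetylcholine ECmax control wells for no effect and buffer only wells for full effect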
# TRPC4 ctr mod: selectivity of TRPC6 modulators against mouse TRPC4; shares compounds with TRPC6 inhibitor; HEK293 TRPC4/mu-opioid, membrane potential fluorescence; percent change from control (negative = decrease, positive = increase), % at 10 µM; hit rate 69% among 2,400;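 active = membrane potential signal moved up or down beyond 5 SD of buffer control wells, in both duplicate plates, actives on both sides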;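 also: plate controls were assay buffer wells for no effect and DAMGO maximal-effect wells for full effect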
# TRPC4/MOR inh 2: mouse TRPC4 off-target activity of TRPC6 modulators, second screen; shares compounds with TRPC6 inhibitor; HEK293 TRPC4/mu-opioid, membrane potential dye fluorescence; stimulated with maximal-effect DAMGO; inhibition, % at 10 µM; hit rate 55% among 2,400; AID 488928;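 active = drop in membrane potential signal beyond 5 SD of the control wells in both duplicate plates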;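 also: TRPC4 counter screen for TRPC6 hits run under conditions tuned for TRPC6 not TRPC4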
# TRPC6 block conf: mouse TRPC6 inhibitor confirmation; shares compounds with TRPC6 inhibitor; HEK293-TRPC6, membrane potential dye, ACh-evoked depolarization; inhibition, % at 10 µM; hit rate 43% among 3,300; AID 488960;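 active = fluorescence ratio falls more than 5 SD below the full-stimulation control mean, in both duplicate runs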;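 also: integrated fluorescence ratio of peak minus minimum over baseline after agonist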
# TRPC6 act confirm: confirmation of mouse TRPC6 activators | shares compounds with TRPC6 inhibitor | HEK293-TRPC6 membrane potential dye fluorescence, FDSS | activation, % at 10 µM | hit rate 11% among 2,800 | AID 488961;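 active = ratio signal rise beyond 5 SD above unstimulated control wells' mean, seen in both duplicate runs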;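 also: plate controls were buffer EC0 wells for no effect and acetylcholine ECmax response for full effect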
# * hit, by the source's call; i = inactive; · = not tested or not shown. In the library only some 2.3% were active in any assay of this set; here they are far more common.
SMILES,TRPC6 inhibitor,TRPC4 agonist,TRPC4 PAM,TRPC6 act,TRPC4 block,HEK293 MPD ctr-2,HEK293 MPD ctr 2-2,TRPC4 ctr mod,TRPC4/MOR inh 2,TRPC6 block conf,TRPC6 act confirm,others
Cc1cc(=O)n2c3ccccc3n(CC(O)CN3CCCC3)c2c1C#N (stereo unspecified),-7.97*,i,i,i,i,·,·,·,·,52.6%*,i,TRPC4 spec 2=68.5%*;TRPC4 spec=-19.1%*;HEK293 MPD ctr 2-1=i;HEK293 MPD ctr-1=-280.5%*
COC(=O)c1[nH]c2ccc(Br)cc2c1NC(=O)C(C)N1CCN(C2CCCCC2)CC1 (stereo unspecified),-7.62*,i,i,i,i,·,·,·,·,88.1%*,i,TRPC4 spec 2=42.5%*;TRPC4 spec=-17.9%*;HEK293 MPD ctr 2-1=29.0%*;HEK293 MPD ctr-1=-144.5%*
CCOC(=O)N1CCN(C(=O)c2cc3cc(Cl)ccc3[nH]2)CC1,-6.07*,i,i,i,i,i,i,i,i,i,i,
COCCCNC(=O)CCc1c(C)nc2c(c(C)nn2-c2ccc(C)cc2)c1C,i,i,i,i,i,·,·,·,·,·,·,
CCc1ccc2oc(-c3ccc(OC)cc3)cc(=Nc3c(C)n(C)n(-c4ccccc4)c3=O)c2c1,-7.84*,i,i,i,i,·,·,·,·,i,i,TRPC4 spec 2=i;TRPC4 spec=-13.0%*;HEK293 MPD ctr 2-1=i;HEK293 MPD ctr-1=-245.5%*
Cc1ccc(NC(=O)c2cccc3c2-c2ccccc2C3=O)cc1C,-7.35*,i,i,i,i,·,·,·,·,i,i,TRPC4 spec 2=i;TRPC4 spec=i;HEK293 MPD ctr 2-1=i;HEK293 MPD ctr-1=i
CC(C)c1cc(=O)oc2c3c4c(cc12)CCCN4CCC3,-5.15*,i,i,i,i,640.0%*,i,-127.0%*,39.0%*,i,i,
NS(=O)(=O)c1ccc(NCc2ccccc2OCc2ccc(F)cc2)cc1,i,i,i,i,i,·,·,·,·,·,·,
COc1ccc(Cl)cc1C(=O)Nc1ccccc1N1CCCCC1,i,i,i,i,i,·,·,·,·,·,·,
Cc1cc(C)n2[nH]c(=O)c(N=Nc3ccccc3)c2n1,-7.42*,i,i,i,i,·,·,·,·,i,i,TRPC4 spec 2=i;TRPC4 spec=-24.3%*;HEK293 MPD ctr 2-1=i;HEK293 MPD ctr-1=-388.0%*
Cn1nc(OCC(=O)O)cc1C(F)(F)F,i,i,i,i,i,·,·,·,·,·,·,
CCOC(=O)/C(=N\Nc1ccc(C(C)=O)cc1)c1csc(Nc2ccccc2)n1,i,i,i,i,i,·,·,·,·,·,·,
O=[N+]([O-])c1cccc(OCCN2CCC(Cc3ccccc3)CC2)c1,-8.45*,i,i,i,i,·,·,·,·,61.5%*,i,TRPC4 spec 2=33.0%*;TRPC4 spec=i;HEK293 MPD ctr 2-1=i;HEK293 MPD ctr-1=i
COc1cccc(CN2CCC(n3nccc3NC(=O)CCOc3ccccc3)CC2)c1O,-10.1*,i,i,i,i,·,·,·,·,i,i,TRPC4 spec 2=i;TRPC4 spec=1.8%*;HEK293 MPD ctr 2-1=i;HEK293 MPD ctr-1=0.8%*
Cn1c2ccccc2c(=O)c2cc(C#CC3(O)CCCCC3)ccc21,i,i,i,i,i,·,·,·,·,·,·,
COc1ccc(COCC(O)CN2CCC(CN3C(=O)c4cccc5cccc(c45)C3=O)CC2)cc1OC (stereo unspecified),-5.77*,i,i,i,i,-147.0%*,i,-30.5%*,87.5%*,69.0%*,i,
Cc1ccc(N/C(N)=N/c2nc(C)cc(N3CCCCC3)n2)c(C)c1,-8.95*,i,i,i,i,339.0%*,i,74.5%*,66.0%*,82.5%*,·,
COc1ccc(C(=O)Nc2c(-c3ccccc3)nc3ccccn23)c(OC)c1,i,i,i,20*,i,i,i,12.5%*,28.0%*,i,i,
Cc1cccc2sc(N(CCCN(C)C)C(=O)c3ccc4ncsc4c3)nc12,-5.03*,i,i,i,i,i,i,i,78.0%*,45.0%*,i,
COC(=O)c1ccc(-c2noc(CN3CCCCC3c3nccn3C)n2)cc1 (stereo unspecified),-5.09*,i,i,i,i,163.5%*,i,37.5%*,36.5%*,43.0%*,·,
CCCN1CCC(=NNc2ccc(S(=O)(=O)N(CC)CC)cc2[N+](=O)[O-])CC1,-5.89*,i,i,i,i,i,i,-11.0%*,51.0%*,46.5%*,i,
COc1cc(NS(C)(=O)=O)c(OC)cc1NC(=O)c1cccc(F)c1,i,i,i,i,i,·,·,·,·,·,·,
CCCc1ncc(C(O)(c2ccccc2)c2ccccc2)n1C,-8.76*,i,i,i,i,·,·,·,·,57.6%*,·,TRPC4 spec 2=i;TRPC4 spec=21.8%*;HEK293 MPD ctr 2-1=i;HEK293 MPD ctr-1=15.5%*
Cc1c(CCCN)c2ccccc2n1Cc1ccccc1,-7.33*,i,i,i,i,·,·,·,·,i,i,TRPC4 spec 2=55.0%*;TRPC4 spec=i;HEK293 MPD ctr 2-1=i;HEK293 MPD ctr-1=-196.0%*
CC1(C)CC(=O)c2sc(NC(=O)C3CC3)nc2C1,i,i,i,i,i,·,·,·,·,·,·,
COc1ccc2nc(C)cc(N3CC(C)OC(C)C3)c2c1 (stereo unspecified),i,i,i,i,i,·,·,·,·,·,·,
CCN(C(=O)c1nn(-c2ccc(OC)cc2)c(=O)c2c1c1ccccc1n2C)c1ccc(OC)cc1,i,i,i,i,i,·,·,·,·,·,·,
